According to ChEMBL document CHEMBL1134118, “Inhibition of serine proteases: activity of 1,3-diazetidine-2,4-diones” (Bioorg Med Chem Lett, 2001):
Activity calls are given as the source filed them. The rule behind the calls is not given here.

Key:
Chymase [1] = target: T1, Chymase (Homo sapiens, UniProt P23946); assay: Compound was evaluated for its inhibitory activity against human Serine protease chymase up to a concentration > 10000 nM; NA= not active
T1 sequence (P23946 whole entry): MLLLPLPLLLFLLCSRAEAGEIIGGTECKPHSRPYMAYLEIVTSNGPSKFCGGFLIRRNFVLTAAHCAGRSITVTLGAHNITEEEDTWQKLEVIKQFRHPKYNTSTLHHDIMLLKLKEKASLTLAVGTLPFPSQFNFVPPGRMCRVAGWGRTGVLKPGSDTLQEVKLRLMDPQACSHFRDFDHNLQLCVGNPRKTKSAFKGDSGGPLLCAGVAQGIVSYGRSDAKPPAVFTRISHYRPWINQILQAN
In short: (§1)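 Purified human chymase preincubated with inhibitor (DMSO solution) for 30 min at 37 °C in 0.1 M Tris–HCl pH 8.0 with 1.8 M NaCl. Reaction started with succinyl-Ala-Ala-Pro-Phe-p-nitroanilide. Absorbance at 405 nm read after 2 h at 37 °C. IC50 calculated from inhibition of p-nitroaniline formation at each concentration.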

Chymase [2] = target: T1, Chymase; assay: Compound was evaluated for its inhibitory activity against human Serine protease chymase; in short: as §1
Neutrophil elastase = target: T2, Neutrophil elastase (Homo sapiens, UniProt P08246); assay: Compound was evaluated for its inhibitory activity against human neutrophil elastase
T2 sequence (P08246 whole entry): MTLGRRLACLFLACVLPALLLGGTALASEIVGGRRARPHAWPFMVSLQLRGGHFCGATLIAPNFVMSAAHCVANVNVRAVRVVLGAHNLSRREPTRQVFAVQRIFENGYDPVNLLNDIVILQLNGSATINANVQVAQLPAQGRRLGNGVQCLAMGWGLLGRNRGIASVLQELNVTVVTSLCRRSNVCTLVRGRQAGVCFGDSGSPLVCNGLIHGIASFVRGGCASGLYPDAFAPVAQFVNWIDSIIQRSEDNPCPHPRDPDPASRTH
In short: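 Purified human neutrophil elastase with chromogenic substrate N-succinyl-Ala-Ala-Val-pNA. Buffer 50 mM Tris-HCl pH 8.0 containing 2 mM CaCl2.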

Plasminogen [3] = target: T3, Plasminogen (Homo sapiens, UniProt P00747); assay: Compound was evaluated for its inhibitory activity against human plasmin up to a concentration > 1000 nM; NA= not activity; conditions: in the assay text read “> 10000 nM” for “> 1000 nM”
In short: (§2)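 Purified human plasmin assayed with chromogenic substrate Chromozym PL. Buffer 50 mM Tris-HCl pH 7.5 containing 50 mM NaCl.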

Prothrombin = Prothrombin (Homo sapiens, UniProt P00734); assay: Compound was evaluated for its inhibitory activity against human thrombin
In short: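 Purified thrombin with a chromogenic substrate. Buffer 0.1 M Tris-HCl pH 8.0 containing 10 mM CaCl2 and 0.1 M NaCl.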

Serine protease 1 = target: T4, Serine protease 1 (Bos taurus, UniProt P00760); assay: Compound was evaluated for its inhibitory activity against bovine pancreatic trypsin
T4 sequence (P00760 whole entry): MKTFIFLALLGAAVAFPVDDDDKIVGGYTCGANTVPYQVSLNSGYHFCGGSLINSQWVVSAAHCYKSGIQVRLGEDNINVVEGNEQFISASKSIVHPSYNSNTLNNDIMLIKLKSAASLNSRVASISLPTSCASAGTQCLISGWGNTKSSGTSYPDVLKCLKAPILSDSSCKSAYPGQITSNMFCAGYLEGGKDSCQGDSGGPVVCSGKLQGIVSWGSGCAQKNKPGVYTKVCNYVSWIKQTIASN
In short: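 Purified trypsin with a chromogenic substrate. Buffer 50 mM Tris-HCl pH 8.0 containing 2 mM CaCl2.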

Plasminogen [4] = target: T3, Plasminogen; assay: Compound was evaluated for its inhibitory activity against human plasmin; in short: as §2
[5] = Half life was determined; type: ADME; conditions: sodium methoxide 10 mM in methanol, 21 °C
In short: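 Chemical stability: 1 μmol compound added to 1 mL of 10 mM sodium methoxide in methanol, stirred at 21 °C. Aliquots removed every 2 h and analysed by reverse-phase HPLC to give t1/2.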

Cathepsin G = target: T5, Cathepsin G (Homo sapiens, UniProt P08311); assay: Compound was evaluated for its inhibitory activity against human cathepsin G
T5 sequence (P08311 whole entry): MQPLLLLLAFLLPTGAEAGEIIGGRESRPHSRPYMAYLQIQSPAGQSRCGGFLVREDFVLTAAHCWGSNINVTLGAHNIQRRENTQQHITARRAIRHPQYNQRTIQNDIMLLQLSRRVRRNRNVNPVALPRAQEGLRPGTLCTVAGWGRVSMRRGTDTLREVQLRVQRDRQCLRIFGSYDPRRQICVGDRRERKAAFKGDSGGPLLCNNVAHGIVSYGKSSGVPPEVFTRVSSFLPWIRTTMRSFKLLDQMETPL

T3 sequence (P00747 97-580 limits assumed): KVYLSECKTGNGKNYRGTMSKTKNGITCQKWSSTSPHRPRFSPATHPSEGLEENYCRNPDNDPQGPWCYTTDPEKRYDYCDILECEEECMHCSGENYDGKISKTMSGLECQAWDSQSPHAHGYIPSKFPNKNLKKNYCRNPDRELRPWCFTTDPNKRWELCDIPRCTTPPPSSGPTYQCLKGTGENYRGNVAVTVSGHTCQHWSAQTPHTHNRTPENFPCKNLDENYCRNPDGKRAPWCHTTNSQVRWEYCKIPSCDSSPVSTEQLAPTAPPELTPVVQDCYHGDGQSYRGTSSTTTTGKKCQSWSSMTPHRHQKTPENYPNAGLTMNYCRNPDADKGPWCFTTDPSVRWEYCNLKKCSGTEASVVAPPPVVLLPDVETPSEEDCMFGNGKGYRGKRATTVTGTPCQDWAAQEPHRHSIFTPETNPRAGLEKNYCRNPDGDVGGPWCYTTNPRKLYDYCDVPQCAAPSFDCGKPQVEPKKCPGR
T3 sequence (P00747 581-810 limits assumed): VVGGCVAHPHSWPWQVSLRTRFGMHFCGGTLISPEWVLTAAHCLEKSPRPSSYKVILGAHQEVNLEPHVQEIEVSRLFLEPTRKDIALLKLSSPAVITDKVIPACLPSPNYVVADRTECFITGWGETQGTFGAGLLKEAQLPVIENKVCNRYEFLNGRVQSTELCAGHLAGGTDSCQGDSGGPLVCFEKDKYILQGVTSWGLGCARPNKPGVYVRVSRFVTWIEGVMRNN

Row | SMILES | IC50 (Chymase [2]) [µM] | IC50 (Neutrophil elastase) [µM] | IC50 (Prothrombin) [µM] | IC50 (Serine protease 1) [µM] | further results
1 | CCOC(=O)CN1C(=O)N(CC(=O)OCC)C1=O |  |  |  |  | IC50 (Chymase [1]): Not Active
2 | Cc1ccc(N2C(=O)N(c3ccc(C)cc3)C2=O)cc1 | 0.14 | 0.23 | 2.3 | 0.2 | NA (Plasminogen [3]): inactive
3 | O=C1N(c2ccc3c(c2)OCO3)C(=O)N1c1ccc2c(c1)OCO2 | 0.048 |  |  |  | 
4 | CCN1C(=O)N(CC)C1=O |  | 0.058 | 5.6 | 39 | IC50 (Cathepsin G): 0.74 µM; IC50 (Plasminogen [4]): > 10 µM; IC50 (Chymase [1]): Not Active
5 | O=C1N(Cc2ccc3c(c2)OCO3)C(=O)N1Cc1ccc2c(c1)OCO2 | 0.00085 |  |  |  | 

More lines, main results first:

Row | IC50 (Chymase [2]) [µM] | IC50 (Neutrophil elastase) [µM] | IC50 (Prothrombin) [µM] | IC50 (Serine protease 1) [µM] | SMILES | further results
6 | 0.0023 |  |  |  | COc1cccc(CN2C(=O)N(Cc3cccc(OC)c3)C2=O)c1 | 
7 | 0.004 | 0.1 | 0.072 | 0.039 | O=C1N(Cc2ccccc2)C(=O)N1Cc1ccccc1 | IC50 (Plasminogen [4]): 2.9 µM; half-life [5]: 9.5 h
8 | 0.002 |  |  |  | COc1ccc(CN2C(=O)N(Cc3ccc(OC)cc3)C2=O)cc1 | 
